Measured values reported in ChEMBL document CHEMBL1687720 (Antimicrob Agents Chemother, 2009).

Columns and labels:
A549 [1] = experiment: Effect on glutathione peroxidase expression in human A549 cells assessed as transcript level at 166 nM after 24 hrs by RT-qPCR analysis relative to untreated control; type: functional; settings: in the assay text read “166 µM” for “166 nM”
Procedure, shortened: (§1)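 A549 cells are seeded at 2.5 × 10^5 per 25-cm2 well. At 40–45% confluence they are treated for 24 h with 166 or 662 μM, 158 or 315 μM, or 5 or 24 μM compound; controls receive <5% DMSO. Total RNA is DNase-treated and qRT-PCR is run in quadruplicate. Values are normalized to GAPDH and given as % of untreated control.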

A549 [2] = experiment: Effect on glutathione S-transferase expression in human A549 cells assessed as transcript level at 662 nM after 24 hrs by RT-qPCR analysis relative to untreated control; type: functional; settings: in the assay text read “662 µM” for “662 nM”; procedure, shortened: as §1
[3] = biological target: T1, Glutathione reductase, mitochondrial (Homo sapiens) (UniProt P00390); experiment: Inhibition of glutathione reductase in human A549 cells assessed as enzyme activity at 166 µM after 24 hrs relative to untreated control; design: scale not given: the % may be the effect or the level left
T1 sequence (whole entry): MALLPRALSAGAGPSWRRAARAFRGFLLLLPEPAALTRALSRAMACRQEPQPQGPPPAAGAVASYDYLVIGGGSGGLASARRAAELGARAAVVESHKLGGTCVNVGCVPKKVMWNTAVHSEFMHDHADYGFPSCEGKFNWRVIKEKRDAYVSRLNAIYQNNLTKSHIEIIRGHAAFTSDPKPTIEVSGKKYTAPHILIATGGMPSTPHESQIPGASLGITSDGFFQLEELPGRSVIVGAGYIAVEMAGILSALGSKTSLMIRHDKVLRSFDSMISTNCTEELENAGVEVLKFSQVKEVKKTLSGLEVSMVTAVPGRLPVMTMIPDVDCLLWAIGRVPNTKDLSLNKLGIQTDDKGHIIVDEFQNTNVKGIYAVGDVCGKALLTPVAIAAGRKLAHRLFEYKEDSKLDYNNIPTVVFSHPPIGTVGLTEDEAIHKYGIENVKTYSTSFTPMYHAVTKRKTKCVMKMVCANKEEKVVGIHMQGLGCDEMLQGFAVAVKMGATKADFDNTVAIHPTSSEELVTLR

A549 [4] = experiment: Inhibition of glutathione S-transferase in human A549 cells assessed as enzyme activity at 662 µM after 24 hrs relative to untreated control; design: scale not given: the % may be the effect or the level left
[5] = biological target: T1, Glutathione reductase, mitochondrial (Homo sapiens); experiment: Inhibition of glutathione reductase in human A549 cells assessed as enzyme activity at 662 µM after 24 hrs relative to untreated control; design: scale not given: the % may be the effect or the level left
Plasmodium falciparum [6] = experiment: Antiplasmodial activity against chloroquine-resistant Plasmodium falciparum K1 in presence of mefloquine; type: functional
A549 [7] = experiment: Inhibition of glutathione peroxidase in human A549 cells assessed as enzyme activity at 662 µM after 24 hrs relative to untreated control; design: scale not given: the % may be the effect or the level left
Plasmodium falciparum [8] = experiment: Antiplasmodial activity against chloroquine-resistant Plasmodium falciparum K1 in presence of pyrimethamine; type: functional
Plasmodium falciparum [9] = experiment: Antiplasmodial activity against chloroquine-resistant Plasmodium falciparum K1 in presence of premaquine; type: functional
Plasmodium falciparum [10] = experiment: Antiplasmodial activity against chloroquine-resistant Plasmodium falciparum K1 in presence of artemether; type: functional
A549 [11] = experiment: Effect on glutathione reductase expression in human A549 cells assessed as transcript level at 315 nM after 24 hrs by RT-qPCR analysis relative to untreated control; type: functional; settings: in the assay text read “315 µM” for “315 nM”; procedure, shortened: as §1
A549 [12] = experiment: Effect on thioredoxin reductase expression in human A549 cells assessed as transcript level at 158 nM after 24 hrs by RT-qPCR analysis relative to untreated control; type: functional; settings: in the assay text read “158 µM” for “158 nM”; procedure, shortened: as §1
A549 [13] = experiment: Inhibition of glutathione peroxidase in human A549 cells assessed as enzyme activity at 315 µM after 24 hrs relative to untreated control; design: scale not given: the % may be the effect or the level left
A549 [14] = experiment: Effect on glutathione S-transferase expression in human A549 cells assessed as transcript level at 315 nM after 24 hrs by RT-qPCR analysis relative to untreated control; type: functional; settings: in the assay text read “315 µM” for “315 nM”; procedure, shortened: as §1
[15] = biological target: T1, Glutathione reductase, mitochondrial (Homo sapiens); experiment: Inhibition of glutathione reductase in human A549 cells assessed as enzyme activity at 315 µM after 24 hrs relative to untreated control; design: scale not given: the % may be the effect or the level left
A549 [16] = experiment: Effect on glutathione S-transferase expression in human A549 cells assessed as transcript level at 5 nM after 24 hrs by RT-qPCR analysis relative to untreated control; type: functional; settings: in the assay text read “5 µM” for “5 nM”; procedure, shortened: as §1
Plasmodium falciparum [17] = experiment: Antiplasmodial activity against chloroquine-sensitive Plasmodium falciparum 3D7 assessed as inhibition of trophozoite stage parasite growth at 526 nM after 24 hrs by [3H]hypoxanthine incorporation assay; type: functional; settings: 3D7, read-out: GI
Procedure, shortened: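 P. falciparum 3D7 is synchronized with sorbitol. […] Cells are washed four times, then labelled with [3H]hypoxanthine for 24 h. Growth is given as % of untreated control for each stage, in triplicate.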

A549 [18] = experiment: Effect on glutathione peroxidase expression in human A549 cells assessed as transcript level at 24 nM after 24 hrs by RT-qPCR analysis relative to untreated control; type: functional; settings: in the assay text read “24 µM” for “24 nM”; procedure, shortened: as §1
A549 [19] = experiment: Effect on glutathione reductase expression in human A549 cells assessed as transcript level at 24 nM after 24 hrs by RT-qPCR analysis relative to untreated control; type: functional; settings: in the assay text read “24 µM” for “24 nM”; procedure, shortened: as §1
Plasmodium falciparum [20] = experiment: Downregulation of gamma-glutamylcysteine synthetase mRNA level in Plasmodium falciparum 3D7 trophozoites at 126 nM after 15 hrs by RT-qPCR analysis relative to untreated control; type: functional
Procedure, shortened: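 P. falciparum 3D7 trophozoites are exposed to 126 nM compound for 12, 15 or 18 h, then harvested by saponin lysis at 37°C. RNA is extracted and reverse-transcribed, and transcripts are quantified by real-time PCR in quadruplicate. Analysis uses ΔΔCT with 18S rRNA as reference (LDH also checked), expressed as % of untreated control.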

Plasmodium berghei = experiment: Antimalarial activity against Plasmodium berghei infected in mouse assessed as reduction in parasite load at 10 mg/kg for 4 days treated postinfection measured on day 7; type: functional; design: scale not given: the % may be the effect or the level left
Procedure, shortened: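 Murine Plasmodium berghei infection model. Compound given subcutaneously at 10 mg/kg for 4 days after infection, 13 treated mice and 13 controls. Parasitemia is compared with untreated controls, with significance by Fisher's exact test.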

A549 [21] = experiment: Effect on glutathione reductase expression in human A549 cells assessed as transcript level at 5 nM after 24 hrs by RT-qPCR analysis relative to untreated control; type: functional; settings: in the assay text read “5 µM” for “5 nM”; procedure, shortened: as §1

Q: Which results are given for `O=c1oc2c(O)c(O)cc3c(=O)oc4c(O)c(O)cc1c4c23` [ELLAGIC ACID]?
A: Activity (A549 [1]): 109%; Activity (A549 [2]): 131%; Activity [3]: 87%; Activity (A549 [4]): 101%; Activity [5]: 85%; FIC50 (Plasmodium falciparum [6]): 1; Activity (A549 [7]): 125%; FIC50 (Plasmodium falciparum [8]): 1; FIC50 (Plasmodium falciparum [9]): 1; FIC50 (Plasmodium falciparum [10]): 1

Q: What does the source list for `O=c1oc2c(O)c(O)c(O)c3c(=O)oc4c(O)c(O)cc1c4c23` [FLAVELLAGIC ACID]?
A: Activity (A549 [11]): 70%; Activity (A549 [12]): 97%; Activity (A549 [13]): 112%; Activity (A549 [14]): 164%; Activity [15]: 119%

Q: For `O=c1oc2c(O)c(O)c(O)c3c(=O)oc4c(O)c(O)c(O)c1c4c23` [CORULEOELLAGIC ACID], which Activity (A549 [16]) is on record?
A: Its Activity is 68%.

Q: What about the inhibition of growth at 0.526 µM (Plasmodium falciparum [17]) of the same molecule?
A: Its inhibition of growth at 0.526 µM is over 95%.

Q: And the Activity (A549 [18])?
A: The Activity was 71%.

Q: What about the Activity (A549 [19]) of the same molecule?
A: The Activity was 84%.

Q: What about the Activity (Plasmodium falciparum [20]) of the same molecule?
A: The Activity was 25%.

Q: And the Activity (Plasmodium berghei)?
A: Its Activity is 30%.

Q: And the Activity (A549 [21])?
A: Its Activity is 77%.
